# The sample as a whole holds a higher share of hits than the screen did.
# pCIP destab = lowers stability of the mouse p/CIP coactivator protein; Q05BA5; F442A p/CIP-EGFP cells, EGFP fluorescence, 16 h; decrease of EGFP signal, % at 10 µM; 290,000 compounds, 0.01% hits; AID 1984;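 active = EGFP signal decrease of at least 30% at 10 µM or well 3 SD below plate mean, unless failing retest; inactive = the rest, including hits failing retest or dose response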
# CHOP inhibitor = blocks CHOP induction under ER stress; 220,000 compounds, 3.8% hits; inhibition, % at 10 µM; CHO-K1 CHOP-promoter luciferase, tunicamycin-induced, 15-18 h;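 active = compounds that reduced the stress-induced luciferase reporter signal by more than about 70% of percent inhibition, limit read from the data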;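 also: 0% = tunicamycin plus vehicle and 100% = wells without tunicamycin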
# Dynein transport = blocks dynein driven cargo transport along microtubules; 3617.4 mouse cells, GR-EGFP nuclear translocation imaging; test concentration mostly 20 µM; stimulated with dexamethasone, 1 µM; stronger effect = lower value; 220,000 compounds, 0.47% hits; AID 1381; z-score, hits read low;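 active = plate z-score of nuclear minus cytoplasmic receptor signal below a set negative limit, without overly bright fluorescence or cell loss, cut at about -3.5 in these data, passing the limit was not always enough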;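 also: z-score of nuclear minus cytoplasmic ring GR-EGFP intensity difference per well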
#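 medium = tetracycline-free induction medium containing charcoal-stripped FBS | probe or stimulus = dexamethasone, 1.0 µM final | timing = 48 h induction, then 1 h compound, then 30 min agonist, 37 °C | detection = automated 10x imaging of fixed Hoechst-stained cells | read-out basis = nuclear versus cytoplasmic GR-EGFP signal, averaged per well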
# UPR XBP1 act = adaptive UPR (XBP1) activation; CHO-XBP1 luciferase reporter, IRE1-XBP1 UPR activation, luminescence; percent of tunicamycin response, DMSO as zero; activation, % at 20 µM; 330,000 compounds, 0.33% hits; AID 463104;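 active = versus positive control, 20 µM dose yields 30% or more activation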;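 also: 100% = tunicamycin at 10 µg/mL and 0% = DMSO only wells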
#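 assay system = CHO-XBP1 luciferase reporter cells | amount = 1000 cells/well | buffer or medium = F12 plus 10% FBS | compound dosing = single point, 20 µM final compound, 1% DMSO | incubation = 16-18 h cell attachment at 37 °C, then 6 h compound exposure | detection = Steady-Glo luminescence read | controls = tunicamycin 10 µg/mL and vehicle-only wells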
# B2AR ag = agonists of human beta-2 adrenergic receptor inducing internalization. P07550. response, % (no concentration beside the values). Am2.2-beta2AR cells, FAP receptor internalization, flow cytometry. 340,000 compounds, 0.43% hits. AID 504454;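 active = response above a set limit, near 3 SD of response in nonfluorescent compounds, cut at about 42% in these data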
# Target sequence (P07550 whole entry, looked up): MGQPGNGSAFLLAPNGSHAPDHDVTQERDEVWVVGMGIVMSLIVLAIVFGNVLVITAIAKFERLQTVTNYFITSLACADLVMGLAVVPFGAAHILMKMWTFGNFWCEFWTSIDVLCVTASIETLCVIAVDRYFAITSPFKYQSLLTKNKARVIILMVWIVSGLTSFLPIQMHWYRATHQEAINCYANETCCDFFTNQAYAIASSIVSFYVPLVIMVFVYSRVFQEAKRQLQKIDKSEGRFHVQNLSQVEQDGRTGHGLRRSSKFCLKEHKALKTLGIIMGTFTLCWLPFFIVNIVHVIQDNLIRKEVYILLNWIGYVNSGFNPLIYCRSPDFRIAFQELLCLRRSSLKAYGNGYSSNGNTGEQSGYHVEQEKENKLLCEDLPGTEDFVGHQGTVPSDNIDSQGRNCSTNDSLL
# UPR CHOP act = apoptotic UPR (CHOP) activation; CHO-CHOP luciferase reporter, luminescence; percent of tunicamycin response over DMSO baseline; activation, % at 10 µM; 330,000 compounds, 0.34% hits; AID 449763;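 active = at 10 µM dose, activation of 40% or more, normalized to positive control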;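 also: 100% = tunicamycin at 10 µg/mL and 0% = DMSO alone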
#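 Dosing – one dose, 10 µM in 0.5% DMSO · System – CHO-CHOP cells, stable luciferase reporter of PERK-eIF2a-CHOP signalling · Input – 500 cells/well · Control set – tunicamycin 10 µg/mL final as positive, DMSO-only wells as negative · Timing – 6 h compound treatment, 37 °C · Measure – % activation vs tunicamycin · Technique – luminescence read with Steady-Glo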
# XBP1 UPR conf = adaptive UPR (XBP1) activation, confirmed. shares compounds with UPR XBP1 act. CHO-XBP1 IRE1-XBP1 luciferase reporter, luminescence. activation, % at 20 µM. 1,000 compounds, 63% hits;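 active = reporter signal at least 30% of the positive control's activation in two or more of four replicate wells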;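 also: plate controls were DMSO negative control for no effect and tunicamycin 10 µg/mL positive control for full effect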
# Starred values were filed as active, the others as inactive; . = no result shown.
SMILES,pCIP destab,CHOP inhibitor,Dynein transport,UPR XBP1 act,B2AR ag,UPR CHOP act,XBP1 UPR conf
COc1cc(/C=C/C(=O)c2ccccc2O)cc(OC)c1OC,-5,-101,-3.2,31*,13,36,26
Cc1ccc(S(=O)(=O)Oc2ccc(/C=C3/N=C(c4ccccc4)OC3=O)cc2)cc1,-25,2,-0.43,1,6,-1,.
O=c1c2ccccc2nc(CSc2nnnn2-c2ccccc2)n1-c1ccccc1Cl,4,71*,-0.23,52*,-6,35,22
Cc1cc(C)c(-c2c(O)c3cccnc3n(C)c2=O)c(C)c1,.,.,.,0,6,-1,.
Cc1cc(SCC(=O)c2ccc(O)c(O)c2)n2nc(C)c(-c3ccccc3)c2n1,1,26,-0.95,101*,10,29,58*
Cc1cccc(NS(=O)(=O)c2c(C)nc3scc(C)n3c2=O)c1,-5,.,.,-6,5,2,.
Cc1ccc(/C=C/C(=O)c2cc(Br)ccc2OC(=O)c2ccco2)cc1,-23,21,-2.6,54*,3,3,108*
CC(C)C[C@@H]1NC(=O)[C@H](Cc2ccc(O)cc2)NC(=O)[C@H](CCC(N)=O)NC(=O)c2cc([N+](=O)[O-])cc(I)c2NCC[C@@H](C(N)=O)NC1=O,9,-17,0.32,-3,.,1,.
Cc1nn(Cc2ccccc2)c(C)c1NC(=O)CSc1nc(C2CC2)nc2c1cnn2-c1ccccc1,0,42,0.019,202*,-9,26,333*
CCOC(=O)N1CCN(Cc2nc(-c3ccc(C)cc3)no2)CC1,1,29,-1.4,0,-3,1,.
CCOc1cc(CNC(C)(C)CO)cc(Br)c1OCc1ccc(Cl)cc1Cl,-4,92*,-2.3,83*,34,3,100*
C[C@H]1[C@H](C)CC[C@]2(C(=O)O)CC[C@]3(C)C(=CC[C@@H]4[C@@]5(C)C[C@@H](O)[C@H](O)C(C)(C)[C@@H]5CC[C@]43C)[C@H]12,1,72*,0.96,103*,31,1,124*
O=[N+]([O-])c1ccc(-c2ccc(/C=N/Nc3nc(NCc4ccccc4)nc(N4CCOCC4)n3)o2)cc1,-36,-48,-1.4,47*,-46,34,25
C=CCN1C(=O)/C(=C2/Sc3ccc(OC)cc3N2C)SC1=Nc1cccc(O)c1,-7,-3,1.4,48*,4,17,81*
Brc1cc2c(cc1/C=N/Nc1nc3ccccc3s1)OCO2,-9,69,-0.25,33*,-5,4,155*
COc1ccc(Cl)cc1-c1nc(SCC(=O)NC2CCS(=O)(=O)C2)n[nH]1 (stereo unspecified),.,.,.,1,-11,0,.
COc1ccc(OC)c(NC(=O)C(C)OC(=O)c2cc3ccccc3[nH]2)c1 (stereo unspecified),.,.,.,.,-1,.,.
COc1ccc(-c2nc3ccccn3c2NCc2ccc3c(c2)OCO3)cc1,-5,10,-0.94,-1,-4,1,.
Cc1ccc(S(=O)(=O)c2cc3c(=O)n4cccc(C)c4nc3n(Cc3ccncc3)c2=N)cc1,-17,.,.,49*,-3,15,20
Oc1ccc(-c2nc3ccc4ccccc4c3c3c2CCC3)cc1O,2,34,-0.088,31*,7,33,51*
C[C@@H]1CC=C[C@H]2[C@H]1C(=O)N(Cc1ccccc1)[C@H]2c1ccc(F)c(/C=C/c2ccccc2)c1,-8,23,-0.3,-1,17,2,.
COc1cc(C(=O)OCC(=O)NC(=O)NC2CCCCC2)cc(Cl)c1OC,.,.,.,0,0,0,.
CN1C(=O)/C(=N\OC(=O)c2cccc3ccccc23)c2ccccc21,1,95*,-1.9,43*,14,6,5
COc1ccc(-c2cc(C(F)F)n3ncc(C(=O)Nc4ccc(C(=O)N5CCOCC5)cc4)c3n2)cc1,-9,58,1.6,33*,27,6,52*
COc1ccc(Oc2ccc3c(C(F)(F)F)cc(C(F)(F)F)nc3n2)cc1,2,52,-0.82,3,-15,-2,.
SMILES,pCIP destab,CHOP inhibitor,Dynein transport,UPR XBP1 act,B2AR ag,UPR CHOP act,XBP1 UPR conf
C#CCn1c(=NC(=O)c2ccc(Br)s2)sc2cccc(OC)c21,-17,50,-0.63,73*,-4,6,73*
Nc1nc(-c2c[nH]c3ccccc23)cs1,4,-15,-0.61,1,-9,1,.
O=[N+]([O-])c1ccc(N/N=C/c2ccc(OCc3cccc4ccccc34)cc2)nc1,-10,54,-0.12,74*,7,36,34*
Cc1cccc(C(=O)NC(C)C(=O)NC(c2nc3ccccc3[nH]2)C(C)C)c1 (stereo unspecified),.,.,.,0,4,0,.
O=C(CSc1nc2ccccc2c(=O)n1-c1ccccc1)N1CCc2ccccc21,-11,-25,-1.4,36*,11,2,42*
O=C(N/N=C/c1ccccc1Cl)c1[nH]c2ccc(Br)cc2c1-c1ccccc1,-31,-8,-0.31,50*,26,0,59*
O=C(Nc1ccccn1)C(=O)Nc1ccccn1,-4,-8,0.15,-2,-8,0,.
Cn1ncc([N+](=O)[O-])c1C(=O)Nc1nccs1,-10,17,0.89,0,0,5,.
O=Cc1cc(OCc2ccccc2)ccc1[B-](F)(F)F,.,.,.,.,2,.,.
COc1ccc(-c2cc(C(=O)O)c3c(C)nn(-c4ccccn4)c3n2)cc1,2,9,-0.36,-3,.,5,.
COc1ccccc1CCC(=O)NCCCn1ccc2ccccc21,0,.,.,-2,0,1,.
CCC/C(=N/Nc1ccc(Cl)cc1)c1cnnc(-c2ccccc2)n1,.,.,-0.44,66*,.,19,28*
COc1ccc(S(=O)(=O)Nc2ccc(F)c(Cl)c2)cc1OC,-20,30,0.83,-1,3,-1,.
COc1ccc(CCNC(=O)c2cc3c(=O)n4ccccc4nc3n(Cc3ccco3)c2=N)cc1OC,0,.,.,43*,32,7,-3
CC(C)C(OC(=O)c1oc2ccccc2c1CSC1CCCCC1)C(=O)NC(N)=O (stereo unspecified),22,63,-0.046,0,.,0,.
COCc1cc(C)nc(SCC(=O)c2ccc(O)c(O)c2)c1C#N,-7,19,-0.61,41*,-7,16,43*
